Results on one molecule are retold here after ChEMBL document CHEMBL1268917, “Synthesis and biological evaluation of radio-iodinated benzimidazoles as SPECT imaging agents for NR2B subtype of NMDA receptor” (Bioorg Med Chem, 2010).

As a reminder, the logP is a log measure of how a compound divides between an organic and an aqueous phase. A high value points to a more lipophilic compound. As a reminder, the Ki is the dissociation constant of the complex between target and ligand, obtained from inhibition or displacement. Read a high Ki as weaker binding. What is called logD is lipophilicity at a set pH, counting ionised and neutral species. The low end stands for lower lipophilicity, the high end for higher lipophilicity.

For series [1], the target named is Glutamate receptor ionotropic, NMDA 2B (Rattus norvegicus) (UniProt Q00960). Put plainly: Binding affinity to NR2B receptor in rat cerebellum at 0.09 to 0.14 nM after 30 mins by autoradiography in presence of DTG relative to control. Format: tissue-based. The conditions noted are these: tested as the 125I-labelled form. In a few lines: (§1)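 Rinsed three times 3 min in cold buffer with 1% BSA, dipped in cold water, air-dried, exposed to imaging plates; PSL per mm² in ROIs. Expressed as % control binding; at least triplicate slices from three rats.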
Sequence of Glutamate receptor ionotropic, NMDA 2B (Rattus norvegicus) (Q00960 27-1482 limits assumed): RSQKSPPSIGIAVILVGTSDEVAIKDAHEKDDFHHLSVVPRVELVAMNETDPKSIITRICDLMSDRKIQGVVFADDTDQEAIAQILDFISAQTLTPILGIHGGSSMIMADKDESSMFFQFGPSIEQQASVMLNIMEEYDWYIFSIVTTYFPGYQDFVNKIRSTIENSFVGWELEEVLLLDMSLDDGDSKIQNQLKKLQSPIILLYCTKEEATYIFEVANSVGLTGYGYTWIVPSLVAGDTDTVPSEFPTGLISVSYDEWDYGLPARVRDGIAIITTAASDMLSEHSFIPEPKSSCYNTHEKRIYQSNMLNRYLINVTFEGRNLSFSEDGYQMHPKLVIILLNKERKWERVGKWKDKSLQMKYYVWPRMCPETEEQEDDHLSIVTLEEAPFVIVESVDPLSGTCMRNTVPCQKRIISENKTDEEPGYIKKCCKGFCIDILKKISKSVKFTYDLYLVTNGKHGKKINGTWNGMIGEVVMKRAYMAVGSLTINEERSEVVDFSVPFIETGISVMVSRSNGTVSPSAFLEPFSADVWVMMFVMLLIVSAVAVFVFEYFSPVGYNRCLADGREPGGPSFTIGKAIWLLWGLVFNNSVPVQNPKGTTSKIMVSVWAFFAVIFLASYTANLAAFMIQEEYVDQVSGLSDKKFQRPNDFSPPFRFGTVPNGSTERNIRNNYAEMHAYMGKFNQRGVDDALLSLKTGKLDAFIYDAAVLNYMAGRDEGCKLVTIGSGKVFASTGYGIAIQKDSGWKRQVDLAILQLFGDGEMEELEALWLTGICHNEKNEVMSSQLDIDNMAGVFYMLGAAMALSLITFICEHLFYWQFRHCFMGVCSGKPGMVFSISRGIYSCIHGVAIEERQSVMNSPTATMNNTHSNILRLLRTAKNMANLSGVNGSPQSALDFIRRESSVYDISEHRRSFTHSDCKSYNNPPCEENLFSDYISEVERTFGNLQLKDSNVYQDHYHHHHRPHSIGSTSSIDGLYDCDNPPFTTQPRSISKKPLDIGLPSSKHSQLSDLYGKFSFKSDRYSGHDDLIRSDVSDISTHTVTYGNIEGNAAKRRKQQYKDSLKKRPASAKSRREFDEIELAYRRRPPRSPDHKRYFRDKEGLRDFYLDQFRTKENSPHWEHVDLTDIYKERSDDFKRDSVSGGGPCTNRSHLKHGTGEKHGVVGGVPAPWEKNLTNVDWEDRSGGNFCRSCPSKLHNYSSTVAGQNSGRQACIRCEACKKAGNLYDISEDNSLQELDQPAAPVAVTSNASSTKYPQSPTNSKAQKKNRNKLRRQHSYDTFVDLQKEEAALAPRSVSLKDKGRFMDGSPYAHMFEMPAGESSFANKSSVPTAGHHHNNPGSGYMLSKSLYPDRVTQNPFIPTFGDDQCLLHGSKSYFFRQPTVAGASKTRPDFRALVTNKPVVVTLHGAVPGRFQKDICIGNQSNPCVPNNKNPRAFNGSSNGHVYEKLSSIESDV

The target is the same in series [2]. Description: Binding affinity to NR2B receptor in rat cerebellum at 0.09 to 0.14 nM after 30 mins by autoradiography in presence of Ro-256981 relative to control. Format: tissue-based. The conditions noted are these: tested as the 125I-labelled form. In a few lines:
as §1

The target is the same in series [3]. Description: Binding affinity to NR2B receptor in rat cerebral cortex at 0.09 to 0.14 nM after 30 mins by autoradiography in presence of DTG relative to control. The settings on record: tested as the 125I-labelled form. Format: tissue-based. In a few lines:
as §1

For series [4] the target is unchanged. Put plainly: Binding affinity to NR2B receptor in rat hippocampus at 0.09 to 0.14 nM after 30 mins by autoradiography in presence of DTG relative to control. In kind it is tissue-based. The conditions noted are these: tested as the 125I-labelled form. A digest of the protocol:
as §1

The target is the same in series [5]. Put plainly: Binding affinity to NR2B receptor in rat hippocampus at 0.09 to 0.14 nM after 30 mins by autoradiography in presence of prazosin relative to control. The settings on record: tested as the 125I-labelled form. In kind it is tissue-based. A digest of the protocol: as §1
Series [6] has the same target. Description: Binding affinity to NR2B receptor in rat cerebral cortex at 0.09 to 0.14 nM after 30 mins by autoradiography in presence of prazosin relative to control. The settings on record: tested as the 125I-labelled form. In kind it is tissue-based. In a few lines:
as §1

Series [7] has the same target. Description: Binding affinity to NR2B receptor in rat cerebellum at 0.09 to 0.14 nM after 30 mins by autoradiography in presence of prazosin relative to control. Format: tissue-based. The conditions noted are these: tested as the 125I-labelled form. In a few lines:
as §1

Series [8] can be described thus: Lipophilicity, log P of the compound. Format: physicochemical. The settings on record: octanol/water.
Series [9] concerns the target Glutamate receptor ionotropic, NMDA 2B (Rattus norvegicus) (UniProt Q00960). Put plainly: Binding affinity to NR2B receptor in rat cerebral cortex at 0.09 to 0.14 nM after 30 mins by autoradiography in presence of Ro-256981 relative to control. Format: tissue-based. The settings on record: tested as the 125I-labelled form. A digest of the protocol: as §1
Series [10] addresses Glutamate receptor ionotropic, NMDA 2B (Rattus norvegicus, UniProt Q00960). Description: Displacement of [3H]ifenprodil from NR2B receptor in rat cortical synaptic membranes. In kind it is cell membranes, Membrane.
The target of series [11] is Glutamate receptor ionotropic, NMDA 2B (Rattus norvegicus) (UniProt Q00960). Description: Binding affinity to NR2B receptor in rat hippocampus at 0.09 to 0.14 nM after 30 mins by autoradiography in presence of Ro-256981 relative to control. In kind it is tissue-based. The settings on record: tested as the 125I-labelled form. A digest of the protocol:
as §1

The nature of series [12]: Octanol-buffer partition coefficient, log D of the compound at pH 7.4. Format: physicochemical.

Sequence of Glutamate receptor ionotropic, NMDA 2B (Q00960 whole entry): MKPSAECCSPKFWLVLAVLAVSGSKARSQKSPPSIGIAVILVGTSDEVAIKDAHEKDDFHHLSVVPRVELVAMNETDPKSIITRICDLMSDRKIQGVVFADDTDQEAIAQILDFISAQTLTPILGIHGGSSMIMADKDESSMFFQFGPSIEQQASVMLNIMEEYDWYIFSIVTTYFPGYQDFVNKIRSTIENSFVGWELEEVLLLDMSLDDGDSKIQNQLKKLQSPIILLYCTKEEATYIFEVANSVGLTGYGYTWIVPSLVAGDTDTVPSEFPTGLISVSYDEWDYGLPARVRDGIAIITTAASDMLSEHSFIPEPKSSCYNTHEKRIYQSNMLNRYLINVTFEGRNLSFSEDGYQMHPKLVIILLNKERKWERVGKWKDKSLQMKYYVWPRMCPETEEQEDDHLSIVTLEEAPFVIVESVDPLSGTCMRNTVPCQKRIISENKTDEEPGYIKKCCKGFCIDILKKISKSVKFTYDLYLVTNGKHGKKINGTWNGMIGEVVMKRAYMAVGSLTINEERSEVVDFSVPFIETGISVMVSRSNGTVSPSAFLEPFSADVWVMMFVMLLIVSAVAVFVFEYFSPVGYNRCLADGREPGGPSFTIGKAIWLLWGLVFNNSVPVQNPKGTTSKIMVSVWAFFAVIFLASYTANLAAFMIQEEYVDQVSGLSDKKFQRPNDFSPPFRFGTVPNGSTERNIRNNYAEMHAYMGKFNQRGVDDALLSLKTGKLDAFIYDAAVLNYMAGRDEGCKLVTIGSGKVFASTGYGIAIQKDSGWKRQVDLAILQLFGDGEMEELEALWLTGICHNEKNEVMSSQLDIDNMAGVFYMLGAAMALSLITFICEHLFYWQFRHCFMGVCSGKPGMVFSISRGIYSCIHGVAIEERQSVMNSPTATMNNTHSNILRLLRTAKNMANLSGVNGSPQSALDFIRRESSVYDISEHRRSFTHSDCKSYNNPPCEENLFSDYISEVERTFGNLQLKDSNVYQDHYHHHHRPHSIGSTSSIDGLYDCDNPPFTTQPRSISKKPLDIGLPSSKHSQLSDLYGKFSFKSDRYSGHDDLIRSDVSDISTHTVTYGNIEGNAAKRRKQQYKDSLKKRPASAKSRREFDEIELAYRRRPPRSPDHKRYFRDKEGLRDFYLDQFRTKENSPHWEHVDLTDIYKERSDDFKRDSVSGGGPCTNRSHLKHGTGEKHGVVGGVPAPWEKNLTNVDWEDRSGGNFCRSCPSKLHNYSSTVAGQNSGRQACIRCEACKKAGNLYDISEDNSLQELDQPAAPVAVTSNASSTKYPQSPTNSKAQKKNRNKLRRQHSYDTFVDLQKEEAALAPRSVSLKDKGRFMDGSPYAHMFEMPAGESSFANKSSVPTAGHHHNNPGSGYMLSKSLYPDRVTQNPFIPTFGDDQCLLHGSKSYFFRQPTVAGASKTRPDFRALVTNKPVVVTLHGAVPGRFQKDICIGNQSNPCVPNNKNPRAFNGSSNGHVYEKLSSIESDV

Regarding `CS(=O)(=O)Nc1ccc2nc(CN3CCC(Cc4ccc(I)cc4)CC3)[nH]c2c1`, the Activity in [1] stood at 104%; in series [2] it was 89.3%; in series [3], 93%; in [4], 108%; in [5], 95.5%; in series [6] it was 92.8%. Besides, the Activity turned out to be 97% in series [7], 58.1% in series [9] and 59% in [11]. Further, the logP in [8] amounted to 3.54. Further, in series [10], the affinity, expressed as Ki, was 5.75 nM. In [12], this molecule yielded a logD of 3.54.
